# Screens deposited in PubChem by Sanford-Burnham Center for Chemical Genomics.
# Sampled rows, rich in hits. Any-hit rate of the full collection: about 3.9%.
# TIM10 inh: growth inhibitors of TIM10 yeast strain. S. cerevisiae TIM10 strain growth, BacTiter-Glo luminescence, 24 h. inhibition, % at 10 µM. 330,000 tested, 1.4% active. AID 463195;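 active means inhibition of 40% or more at the single tested concentration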;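 further: wild-type TIM10 isogenic control strain grown at permissive 25 °C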
# UPR XBP1 act: activators of adaptive arm of unfolded protein response (XBP1); 330,000 tested, 0.33% active; CHO-XBP1 luciferase reporter, IRE1-XBP1 UPR activation, luminescence; percent of tunicamycin response, DMSO as zero; activation, % at 20 µM;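 active means versus positive control, 20 µM dose yields 30% or more activation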;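 further: 100% = tunicamycin at 10 µg/mL and 0% = DMSO only wells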
#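 Material: CHO-XBP1 cells stably carrying IRE1-XBP1-driven luciferase reporter | Medium: F12 with 10% serum | Compound dosing: 20 µM single concentration, DMSO 1% | Incubation: Overnight seeding at 37 °C, 6 h compound treatment at 37 °C | Detection: Steady-Glo luminescence read | Read-out basis: % activation of reporter signal versus tunicamycin and DMSO controls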
# tim10-1 inh: inhibits growth of tim10-1 mutant yeast; 330,000 tested, 2.2% active; S. cerevisiae tim10-1 ts strain growth, BacTiter-Glo, 24 h; inhibition, % at 20 µM;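 active means inhibition of at least 40%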;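 further: mutant grown at 25 °C; 0% = DMSO wells with yeast and 100% = wells holding no yeast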
# tim23-1 inh: growth inhibitors of tim23-1 mutant yeast; S. cerevisiae tim23-1 growth, BacTiter-Glo luminescence, 24 h; inhibition, % at 20 µM; 330,000 tested, 1.3% active; AID 463212;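 active means growth inhibition of the mutant yeast at or above 50%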;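 further: temperature-sensitive mutant grown at 25 °C; plate controls were DMSO-treated mutant yeast for no effect and medium wells lacking yeast for full effect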
# CHOP UPR activ: activators of apoptotic arm of unfolded protein response (CHOP) | CHO-CHOP luciferase reporter, UPR activation, luminescence; percent of tunicamycin response over DMSO baseline | activation, % at 10 µM | 330,000 tested, 0.34% active;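 active means at 10 µM dose, activation of 40% or more, normalized to positive control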;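 further: 100% = tunicamycin at 10 µg/mL and 0% = DMSO alone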
#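 System: CHO-CHOP luciferase reporter cell line; amount: 500 cells/well; buffer or medium: F12 medium containing 10% fetal bovine serum; incubation: 6 h compound exposure at 37 °C after overnight seeding; measured by: luciferase luminescence after 10 min with Steady-Glo reagent; evaluation: % reporter activation, DMSO baseline versus tunicamycin full activation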
# tim10-1 confirm: confirmation of tim10-1 mutant yeast growth inhibitors; shares compounds with tim10-1 inh; S. cerevisiae tim10-1 ts strain growth, BacTiter-Glo, 24 h; inhibition, % at 20 µM; 7,400 tested, 56% active; AID 463213;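 active means inhibition of yeast growth at or above a set limit in either of two repeat tests at 20 µM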;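 further: tim10-1 mutant grown at permissive 25 °C to find synthetic lethal compounds; 0% = DMSO yeast wells and 100% = medium wells without yeast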
# Active calls of the source: *; · = no result given.
SMILES,TIM10 inh,UPR XBP1 act,tim10-1 inh,tim23-1 inh,CHOP UPR activ,tim10-1 confirm
COCCCNC(=O)/C(C#N)=C/c1ccc(OCC(=O)O)c(OC)c1,10,-7,-4,2,-1,·
Cc1ccc2[nH]c3c(=O)n4c(nc3c2c1)SCC4,25,-2,45*,22,0,30
CN1CCCN(C(c2ccccc2)c2ccc(Cl)cc2)CC1 (stereo not drawn),24,-6,50*,27,0,34*
S=c1[nH]c(-c2ccccc2)cn1/N=C/c1cccc2ccccc12,32,1,14,23,1,·
Clc1ccc(C2CC(c3cccs3)n3ncnc3N2)c(Cl)c1 (stereo not drawn),34,-2,41*,45,1,25
Nc1c(C(=O)OCC2CCCO2)c2nc3ccccc3nc2n1-c1ccc2c(c1)OCCO2 (stereo not drawn),9,-7,24,15,-4,·
C=CCC1NCCc2c(Br)cccc21 (stereo not drawn),5,0,1,12,0,·
O=C(NC(=S)Nc1ccccc1N1CCCC1)c1ccco1,35,3,35,41,-1,·
CC(C)(C)c1ccc(/C=C/C(=O)c2ccc(NC3=NCCCS3)cc2)cc1,26,2,43*,35,-3,35*
O=C(CSc1nnc(CNC(=O)c2ccccc2)o1)NCc1ccccc1Cl,0,-5,6,11,0,·
CCN(CC)C(=O)CN1CCC(c2nc3cc(C)c(C)cc3[nH]2)CC1,1,-3,10,17,-1,·
CC1=Nc2cc(C(=O)NCc3ccco3)ccc2Sc2ccc(C)cc21,14,13,44*,34,0,30
CCOc1ccccc1NC(=O)COC(=O)c1cccc(-c2ccc(OC(C)=O)cc2)c1,-32,5,-3,11,2,·
COc1ccccc1OCCC(=O)NNC(=O)c1ccccc1F,-5,0,2,2,-1,·
O=C(Nc1nc2ccc(Cl)cc2s1)C1CCCO1 (stereo not drawn),10,0,25,37,5,·
Brc1ccc(/C=N/Nc2ccc3ccccc3n2)cc1,16,3,48*,35,2,14
O=C(CSc1nnc2c(n1)[nH]c1ccc(F)cc12)Nc1ccccc1F,-32,-5,-6,-14,-1,·
Cc1csc(=O)n1CCC(=O)OCC(=O)NNC(=O)c1ccc(Cl)cc1,6,1,-4,0,2,·
CS(=O)(=O)N(CC(=O)Nc1cccc(F)c1)Cc1ccccc1,-12,-1,49*,7,-1,5
Cc1nc2cc(Cl)ccc2n1-c1ccccc1,-4,-1,47*,24,3,19
O=C(CCN1CCN(c2ccccc2)CC1)c1ccc(Br)cc1,-10,-6,45*,17,2,29
Cc1nnc(NC(=O)c2nc(S(=O)(=O)Cc3ccccc3C)ncc2Cl)s1,29,-8,33,27,26,·
O=C(c1cc(COc2cccc(C(F)(F)F)c2)on1)N1C[C@@H]2CCC[C@H]1C2,34,-2,45*,37,2,34*
COc1cc(S(=O)(=O)N2CCN(c3ccccc3F)CC2)ccc1Cl,11,1,43*,17,-2,30
CCOCCCNC(=O)/C(C#N)=C/c1ccccc1F,24,-4,30,32,-1,·
SMILES,TIM10 inh,UPR XBP1 act,tim10-1 inh,tim23-1 inh,CHOP UPR activ,tim10-1 confirm
Cc1ccc2oc(C(=O)NCC(c3ccco3)N(C)C)c(C)c2c1 (stereo not drawn),12,0,-1,21,4,·
COc1ccc(C(=O)Oc2cc(N)n(S(=O)(=O)c3ccccc3)n2)cc1,21,-1,40*,19,0,23
COc1ccc(/C=c2\s/c(=C\C(=O)C(C)(C)C)[nH]c2=O)cc1O,11,2,22,28,-1,·
C=CCN=c1scc(-c2ccc(F)cc2)n1/N=C/c1ccccn1,35,12,41*,27,5,14
COc1ccccc1-n1c(SCC(=O)c2ccc(O)cc2O)nc2cc([N+](=O)[O-])ccc21,4,0,41*,39,0,29
CCOC(=O)Nc1nc(-c2ccc(Cl)cc2Cl)cs1,36,0,40*,41,2,17
C=CCC(=O)NC1CC(C)(C)Cc2c1cnn2-c1ccc(C)cc1 (stereo not drawn),-10,-5,3,20,-1,·
COC(=O)c1cn(C(=O)c2ccc(OC)cc2)c2ccccc12,12,12,42*,42,-2,18
Cc1ccc(OCCn2c(C3CC(=O)N(Cc4ccccc4)C3)nc3ccccc32)cc1 (stereo not drawn),8,3,3,11,0,·
O=C(Nc1ccccn1)c1csc2c1CCCC2,21,0,44*,14,5,17
COc1cc(OC)cc(C(=O)NC(C)CNc2ccc(Cl)cc2[N+](=O)[O-])c1 (stereo not drawn),3,-3,19,12,-1,·
CN(CC(=O)Nc1ccc(F)cc1)CC(=O)N1CCCCCC1,3,-3,8,19,0,·
C/C(=N/Nc1nc(C)cc(-c2ccccc2)n1)c1ccco1,35,0,41*,28,6,24
Cc1nc(-c2cccnc2)sc1C(=O)Nc1cccc(C(F)(F)F)c1,31,-2,43*,22,-4,28
S=C(NCCc1ccc(Cl)cc1)NC1CCCC1,9,3,43*,21,-1,13
CCc1ccccc1N(CC)C(=O)C1CCN(c2ncnc3c2nc2n3CCCCC2)CC1,17,7,42*,33,2,10
COc1ccc(N2CCN(C(=O)CCCN3C(=O)c4cccc5cccc(c45)C3=O)CC2)cc1,34,0,49*,46,0,19
CCCc1sc(N)nc1-c1ccc(Cl)cc1,18,-1,43*,13,-1,20
CC(=O)Nc1cccc(C(=O)/C=C/c2ccc(N(C)C)cc2)c1,-7,-1,10,25,3,·
COc1ccc2c(c1)C(C)=CC(C)(C)N2C(=O)CN1C(=O)CCC1=O,7,1,6,22,0,·
CCOc1cccc(C(=O)Nc2cccc(-c3nnc(-c4ccccc4)o3)c2)c1,0,-1,5,15,7,·
CC(=O)c1ccc(S(=O)(=O)NCCC(=O)OCC(=O)N2CCCC2=O)cc1,-6,-2,14,1,-1,·
COc1cc(C2Nc3cccc4cccc(c34)N2)cc(OC)c1O,29,-2,21,26,0,·
